Experimental data: ChEMBL document CHEMBL3856196, “3-(Benzodioxan-2-ylmethoxy)-2,6-difluorobenzamides bearing hydrophobic substituents at the 7-position of the benzodioxane nucleus potently inhibit methicillin-resistant Sa and Mtb cell division” (Eur J Med Chem, 2016)
In brackets after ≈: the same amount, converted by molar mass. Activity calls are given as the source filed them. The calls are words filed in the database; no cut-off is given here.

Experiments:
Staphylococcus aureus [1] = experiment: Antibacterial activity against […] Staphylococcus aureus ATCC 29213 after 16 hrs by spectrophotometric analysis; format: functional; settings: ATCC 29213, 16 h
Staphylococcus aureus [2] = experiment: Antibacterial activity against methicillin-resistant Staphylococcus aureus clinical isolates after 24 hrs by CLSI […] broth microdilution method; format: functional; settings: for MBC: read-out: MBC99.9
Method in brief: (§1)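 CLSI broth microdilution on clinical isolates. Log-phase bacteria in saline at 1–2 × 10⁵ CFU/mL were mixed with compounds diluted in LB, final 0.097–100 μg/mL, for 24 h at 37 °C. MIC is the lowest concentration with total growth inhibition. For MBC, clear wells were plated on sheep-blood agar for 18 h; >99.9% kill versus untreated control. Triplicate.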

Enterococcus faecalis [3] = experiment: Antibacterial activity against vancomycin-resistant Enterococcus faecalis clinical isolates after 24 hrs by CLSI […] broth microdilution method; format: functional; settings: for MBC: read-out: MBC99.9; method in brief: as §1
[4] = test system: Mycobacterium tuberculosis; experiment: Antitubercular activity against Mycobacterium tuberculosis H37Rv by Alamar blue assay; format: functional
Method in brief: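 M. tuberculosis in 7H9 medium with ADC and 0.05% Tween 80; MIC by microplate Alamar Blue assay.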

Enterococcus faecalis [5] = experiment: Antibacterial activity against vancomycin-susceptible Enterococcus faecalis clinical isolates after 24 hrs by CLSI […] broth microdilution method; format: functional; settings: for MBC: read-out: MBC99.9; method in brief: as §1
Staphylococcus aureus [6] = experiment: Antibacterial activity against methicillin-susceptible Staphylococcus aureus clinical isolates after 24 hrs by CLSI […] broth microdilution method; format: functional; settings: for MBC: read-out: MBC99.9; method in brief: as §1
[7] = test system: Mycolicibacterium smegmatis; experiment: Inhibition of FtsZ polymerization in GFP-tagged Mycobacterium smegmatis assessed as presence of elongated cells with enlarged bacterial pole at 0.5 ug/ml by fluorescence-based microscopic analysis
Method in brief: (§2)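 GFP-expressing M. smegmatis or M. tuberculosis grown at subMIC concentrations on glass coverslips in 7H9/ADC/Tween 80. Cells were fixed with phosphate-buffered 4% paraformaldehyde and examined by fluorescence microscopy at 100× for cell morphology.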

[8] = Cytotoxicity against human MRC5 cells assessed as reduction in cell viability after 24 hrs by MTT assay; format: toxicity, cell-based; settings: mrc5, 24 h
Method in brief: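 MRC-5 lung fibroblasts (DMEM, 10% heat-inactivated calf serum, 37 °C, 5% CO₂) at 10⁴ cells/well were exposed 24 h to twofold serial dilutions in DMEM. Then 1 mg/ml MTT in serum-free DMEM for 3 h, DMSO solubilisation, A570. Cytotoxicity % = 100 − (sample OD/untreated OD) × 100; TD₅₀/TD₉₀ are concentrations cutting viability 50/90%.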

[9] = test system: Mycobacterium tuberculosis; experiment: Inhibition of FtsZ polymerization in GFP-tagged Mycobacterium tuberculosis assessed as presence of elongated cells with enlarged bacterial pole at 8 ug/ml by fluorescence-based microscopic analysis; method in brief: as §2
[10] = Therapeutic index, ratio of TD90 for human MRC5 cells to MBC for […] Staphylococcus aureus ATCC 29213; format: cell-based; settings: read-out: TI
Method in brief: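 Ratio of TD₉₀ (MTT assay on MRC-5, 24 h exposure) to MBC against MRSA ATCC 29213 (LB tube assay, wash-out and overnight regrowth by OD600).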

[11] = target: T1, Cell division protein FtsZ (Staphylococcus aureus) (UniProt P0A031); experiment: Inhibition of Staphylococcus aureus FtsZ assessed as alteration in septum formation at 0.25 ug/ml after 16 hrs by transmission electron microscopic analysis
T1 sequence (whole entry): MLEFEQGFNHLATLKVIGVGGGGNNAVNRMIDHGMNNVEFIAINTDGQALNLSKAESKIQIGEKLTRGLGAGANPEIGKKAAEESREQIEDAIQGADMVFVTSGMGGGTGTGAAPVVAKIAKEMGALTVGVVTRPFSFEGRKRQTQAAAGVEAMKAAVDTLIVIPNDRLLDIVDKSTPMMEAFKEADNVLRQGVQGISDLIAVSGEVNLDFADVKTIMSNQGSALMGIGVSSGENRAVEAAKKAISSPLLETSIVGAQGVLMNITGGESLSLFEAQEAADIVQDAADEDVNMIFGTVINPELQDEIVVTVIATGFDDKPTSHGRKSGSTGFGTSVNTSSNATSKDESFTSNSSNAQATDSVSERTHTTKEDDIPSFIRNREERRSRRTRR
Method in brief: (§3)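 S. aureus at 10⁹ cells/ml grown 16 h at 37 °C with compound, untreated control included. Cells were pelleted at 3100 × g for 5 min, fixed in 2.5% glutaraldehyde in 0.1 M Na cacodylate pH 7.4 for 1 h at 4 °C, post-fixed in 1% OsO₄ for 1 h at 4 °C, and examined by TEM for septum and ultrastructure.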

[12] = target: T1, Cell division protein FtsZ (Staphylococcus aureus); experiment: Inhibition of Staphylococcus aureus FtsZ assessed as cellular desegregation at 0.25 ug/ml after overnight incubation by phase-contrast light microscopic analysis
Method in brief: (§4)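 S. aureus grown overnight with compound at levels starting from the previously determined MIC. Untreated cultures served as negative control. Examined by phase-contrast microscopy at 630×.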

[13] = target: T1, Cell division protein FtsZ (Staphylococcus aureus); experiment: Inhibition of Staphylococcus aureus FtsZ assessed as bacterial swelling at 0.25 ug/ml after overnight incubation by phase-contrast light microscopic analysis; method in brief: as §4
[14] = target: T1, Cell division protein FtsZ (Staphylococcus aureus); experiment: Inhibition of Staphylococcus aureus FtsZ assessed as increase in cell volume at 0.25 ug/ml after overnight incubation by phase-contrast light microscopic analysis; method in brief: as §4
[15] = target: T1, Cell division protein FtsZ (Staphylococcus aureus); experiment: Inhibition of Staphylococcus aureus FtsZ assessed as bacterial swelling at 1 ug/ml after overnight incubation by phase-contrast light microscopic analysis; method in brief: as §4
[16] = target: T1, Cell division protein FtsZ (Staphylococcus aureus); experiment: Inhibition of Staphylococcus aureus FtsZ assessed as increase in cell volume at 1 ug/ml after overnight incubation by phase-contrast light microscopic analysis; method in brief: as §4
[17] = target: T1, Cell division protein FtsZ (Staphylococcus aureus); experiment: Inhibition of Staphylococcus aureus FtsZ assessed as cellular desegregation at 1 ug/ml after overnight incubation by phase-contrast light microscopic analysis; method in brief: as §4
[18] = target: T1, Cell division protein FtsZ (Staphylococcus aureus); experiment: Inhibition of Staphylococcus aureus FtsZ assessed as cellular desegregation at 1 ug/ml after 16 hrs by transmission electron microscopic analysis; method in brief: as §3
Staphylococcus aureus [19] = experiment: Antibacterial activity against Staphylococcus aureus; format: functional
[20] = target: T1, Cell division protein FtsZ (Staphylococcus aureus); experiment: Inhibition of Staphylococcus aureus FtsZ assessed as increase in cell volume at 0.5 ug/ml after overnight incubation by phase-contrast light microscopic analysis; method in brief: as §4
[21] = target: T1, Cell division protein FtsZ (Staphylococcus aureus); experiment: Inhibition of Staphylococcus aureus FtsZ assessed as alteration in septum formation at 0.5 ug/ml after 16 hrs by transmission electron microscopic analysis; method in brief: as §3
Staphylococcus aureus [22] = experiment: Antibacterial activity against methicillin-susceptible Staphylococcus aureus; format: functional
[23] = test system: Mycolicibacterium smegmatis; experiment: Inhibition of FtsZ polymerization in GFP-tagged Mycobacterium smegmatis assessed as presence of elongated cells with enlarged bacterial pole at 4 ug/ml by fluorescence-based microscopic analysis; method in brief: as §2
[24] = test system: Mycobacterium tuberculosis; experiment: Inhibition of FtsZ polymerization in GFP-tagged Mycobacterium tuberculosis assessed as presence of elongated cells with enlarged bacterial pole at 4 ug/ml by fluorescence-based microscopic analysis; method in brief: as §2

SMILES	MIC (Staphylococcus aureus [1])	MBC (Staphylococcus aureus [1])	MIC90 (Staphylococcus aureus [2])	MBC (Staphylococcus aureus [2])	MIC90 (Enterococcus faecalis [3])	MBC (Enterococcus faecalis [3])	MIC [4]	MIC90 (Enterococcus faecalis [5])	MBC (Enterococcus faecalis [5])	MIC90 (Staphylococcus aureus [6])	MBC (Staphylococcus aureus [6])	TD90 [8]	selectivity ratio [10]	further results
CCCCNC(=O)c1ccc2c(c1)OC(COc1ccc(F)c(C(N)=O)c1F)CO2 (stereo not drawn)	> 100 µg/mL													
NC(=O)c1c(F)ccc(OCC2COc3cc(Cl)c(Cl)cc3O2)c1F (stereo not drawn)	2.5 µg/mL (≈ 6.41 µM)	5 µg/mL (≈ 12.8 µM)	3.12 µg/mL	6.25 µg/mL (≈ 16 µM)	12.5 µg/mL (≈ 32 µM)	50 µg/mL (≈ 128 µM)	16 µg/mL (≈ 41 µM)	6.25 µg/mL (≈ 16 µM)	50 µg/mL (≈ 128 µM)	3.12 µg/mL	6.25 µg/mL			
CCCCCCCCCOc1ccc(F)c(C(N)=O)c1F	1 µg/mL (≈ 3.34 µM)	1 µg/mL (≈ 3.34 µM)	0.39 µg/mL	0.78 µg/mL (≈ 2.61 µM)	12.5 µg/mL (≈ 41.8 µM)	25 µg/mL (≈ 83.5 µM)	16 µg/mL (≈ 53.4 µM)	6.25 µg/mL (≈ 20.9 µM)	12.5 µg/mL (≈ 41.8 µM)	0.19 µg/mL	0.19 µg/mL	> 200 µg/mL	> 200	inhibition [7]: Active; inhibition [9]: Active; inhibition [11]: Active; inhibition [12]: Active; inhibition [13]: Active; inhibition [14]: Active
COC(=O)c1ccc2c(c1)OC(COc1ccc(F)c(C(N)=O)c1F)CO2 (stereo not drawn)	0.625 µg/mL (≈ 1.65 µM)	0.625 µg/mL (≈ 1.65 µM)										> 1280 µg/mL	> 1280	inhibition [15]: Active; inhibition [16]: Active; inhibition [17]: Active; inhibition [18]: Active
C=Cc1ccc2c(c1)OC(COc1ccc(F)c(C(N)=O)c1F)CO2 (stereo not drawn)	0.625 µg/mL (≈ 1.8 µM)	1.25 µg/mL (≈ 3.6 µM)										> 800 µg/mL	> 640	
CS(=O)(=O)Nc1ccc2c(c1)OC(COc1ccc(F)c(C(N)=O)c1F)CO2 (stereo not drawn)	> 100 µg/mL													
NC(=O)c1c(F)ccc(OCC2COc3ccc([N+](=O)[O-])cc3O2)c1F (stereo not drawn)	1.25 µg/mL (≈ 3.41 µM)	2.5 µg/mL (≈ 6.83 µM)												
NC(=O)c1ccc2c(c1)OC(COc1ccc(F)c(C(N)=O)c1F)CO2 (stereo not drawn)	> 100 µg/mL													
NC(=O)c1c(F)ccc(OCC2COc3ccccc3O2)c1F (stereo not drawn)			3.12 µg/mL	6.25 µg/mL (≈ 19.5 µM)	25 µg/mL (≈ 77.8 µM)	50 µg/mL (≈ 156 µM)	16 µg/mL (≈ 49.8 µM)	25 µg/mL (≈ 77.8 µM)	50 µg/mL (≈ 156 µM)	3.12 µg/mL	12.5 µg/mL			MIC (Staphylococcus aureus [19]): 5 µg/mL (≈ 15.6 µM)
NC(=O)c1c(F)ccc(OCC2COc3ccc(I)cc3O2)c1F (stereo not drawn)	0.313 µg/mL (≈ 0.7 µM)	0.625 µg/mL (≈ 1.4 µM)	0.39 µg/mL	1.56 µg/mL (≈ 3.49 µM)	6.25 µg/mL (≈ 14 µM)	25 µg/mL (≈ 55.9 µM)		6.25 µg/mL (≈ 14 µM)	12.5 µg/mL (≈ 28 µM)	0.78 µg/mL	3.12 µg/mL	> 800 µg/mL	> 1280	
NC(=O)c1c(F)ccc(OC[C@@H]2COc3ccc(Cl)cc3O2)c1F			1 µM	0.78 µg/mL (≈ 2.19 µM)	25 µg/mL (≈ 70.3 µM)	50 µg/mL (≈ 141 µM)	8 µg/mL (≈ 22.5 µM)	25 µg/mL (≈ 70.3 µM)	50 µg/mL (≈ 141 µM)	0.5 µM	1 µM			inhibition [20]: Active; inhibition [21]: Active; MIC90 (Staphylococcus aureus [22]): 0.7 µM (≈ 0.249 µg/mL); inhibition [23]: Active; inhibition [24]: Active
